Laboratory results published in PubChem BioAssay.
The source made the active and inactive calls.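 Rule for the calls, unless noted: active = inhibition above 20% together with a positive visual image hit; inconclusive = visual image hit but inhibition not above 20%; inactive = no visual image hit.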

Tests used:
[1] = inhibitors of TNFa-induced NFkB p65 translocation, primary screen, imaging, HUVEC, MLSMR starter and 10KST1 sets (AID 438); details: HUVEC TNFa-induced p65 nuclear translocation; cell count: measured here: nuclei count (cytotoxicity indicator), at 2.08 µM; inhibition: at 2 µM, stronger effect = higher value, 0% TNFa-plus-vehicle, 100% no-TNFa wells;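 note: compound added about 3h40 before a 20 min TNFalpha stimulation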;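 for inhibition: signal is the nuclear over cytoplasmic p65 intensity ratio per well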
[2] = endothelial E-selectin expression blockers – imaging, HUVEC, immunofluorescence, MLSMR starter and 10KST1 sets, primary screen (AID 487;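 active = visually confirmed hit in the image check and inhibition above 20%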;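 for inhibition: signal is fraction of cell area covered by stained E-selectin grains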;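 for nuclei count: 100% = median nuclei count of all wells on the same plate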); details: HUVEC TNFalpha-induced E-selectin immunofluorescence imaging, at 2 µM; inhibition: stronger effect = higher value; nuclei count: measured here: cell number, toxicity
[3] = Primary imaging screen for DUSP6 inhibitors that restore phospho-Erk in transfected HeLa cells, chemical complementation (AID 609;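 active = compounds giving at least 50% inhibition in the cell-based MKP-3 phosphatase rescue imaging test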;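 for inhibition: phospho-Erk level distribution per well compared with pooled transfected vehicle control wells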); details: HeLa MKP-3 transfected, phospho-Erk imaging KS statistic, at 10 µM, cells stimulated with TPA for 15 min
[4] = biological target: Dual specificity protein phosphatase 6 (Homo sapiens) (UniProt Q16828); assay: as above; details: HeLa MKP-3 transfected, phospho-Erk imaging KS statistic; at 10 µM; stronger effect = higher value; cells stimulated with TPA for 15 min
[5] = biological target: Voltage-gated potassium channel subunit beta-2 (Rattus norvegicus) (UniProt P62483); assay: inhibitors of rat Kvbeta2 reductase activity – biochemical, NADPH fluorescence, primary screen (AID 622;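 active = fluorescence slope higher than the sample average by over 3 SD, cut at about -0.22 in these data, passing the limit was not always enough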;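 note: slope of raw intensity against log time taken from 70 to 1610 s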); details: recombinant KvBeta, 4-cyanobenzaldehyde reduction, at 10 µM, stronger effect = higher value
[6] = biological target: Voltage-gated potassium channel subunit beta-2 (Rattus norvegicus) (UniProt P62483); assay: enhancers of rat Kvbeta2 NADPH turnover – biochemical, NADPH fluorescence, primary screen (AID 623;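 active = NADPH fluorescence slope more negative than the mean of all samples by about 3 SD, 99.7% confidence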;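 note: fluorescence intensity change per second fitted from 20 to 320 s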); details: Recombinant KvBeta, NADPH fluorescence decrease slope, 10 min; at 10 µM; stronger effect = lower value
[7] = biological target: Alpha-2C adrenergic receptor (Homo sapiens) (UniProt P18825); assay: compounds altering alpha2C-coupled GIRK flux – cell-based, HEK293 alpha2C/GIRK1/2, thallium flux, primary screen (AID 624;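 active = fluorescence slope after compound addition differing from the mean of all screened samples at 99.7% confidence, in either direction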;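 note: slope of fluorescence ratio to pre-addition baseline per second over 15 to 24 s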); details: thallium flux BTC fluorescence, at 10 µM, actives lie on both sides
[8] = inhibitors of larval lipid processing in zebrafish, primary screen, whole organism, PED6 fluorescence, gall bladder and intestine (AID 686;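 active = a full or partial loss of lipid-probe fluorescence in the fish gall bladder, intestine or both, judged by eye; inactive = no fluorescence loss, or compound toxic to the fish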;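 note: larvae 5 to 7 days old with five fish per well; signal comes from phospholipase A2 cleavage of quenched PED6 carried via bile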); details: Zebrafish larvae PED6 lipid processing, fluorescence scoring; screened at 20 µM (by protocol)
In short: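 Incubation: overnight exposure of larvae to compound plus PED6 / Test system: live zebrafish larvae aged 5-7 days, whole organism / Amount: 5 larvae per well / Read-out basis: visual per-well fluorescence inhibition score / Signal: visual fluorescence microscopy scoring of gall bladder, gut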

[9] = loss of swimming-algae plug formation – whole organism, Chlamydomonas reinhardtii, WT vs cilia-less mutant, absorbance, 96-well, primary screen (AID 463189;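 active = inhibition at or above 50% relative to wild type and mutant plate controls; inactive = inhibition below 50%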;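 note: 0% = wild type cc124 cells in DMSO and 100% = ciliumless bld1 mutant cells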); details: Chlamydomonas reinhardtii gravitaxis, OD600 absorbance, 2 days; at 10 µM; stronger effect = higher value
[10] = measured here: cell density z-score
[11] = measured here: nuclear c-Myc green intensity z-score
[12] = measured here: nuclear pErk red intensity z-score, stronger effect = higher value

Dual specificity protein phosphatase 6 (Homo sapiens), sequence (Q16828 whole entry, looked up): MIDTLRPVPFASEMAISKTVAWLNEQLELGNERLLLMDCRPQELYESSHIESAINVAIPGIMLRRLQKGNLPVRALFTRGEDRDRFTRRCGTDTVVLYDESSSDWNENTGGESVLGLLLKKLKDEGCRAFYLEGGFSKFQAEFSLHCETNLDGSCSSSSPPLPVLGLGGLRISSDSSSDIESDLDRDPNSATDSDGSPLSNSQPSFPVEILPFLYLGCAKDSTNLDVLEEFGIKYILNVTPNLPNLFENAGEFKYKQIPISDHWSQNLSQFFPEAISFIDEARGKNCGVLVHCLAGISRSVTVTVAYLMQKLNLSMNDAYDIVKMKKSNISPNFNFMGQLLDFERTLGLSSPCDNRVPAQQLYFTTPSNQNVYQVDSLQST
Alpha-2C adrenergic receptor (Homo sapiens), sequence (P18825 whole entry, looked up): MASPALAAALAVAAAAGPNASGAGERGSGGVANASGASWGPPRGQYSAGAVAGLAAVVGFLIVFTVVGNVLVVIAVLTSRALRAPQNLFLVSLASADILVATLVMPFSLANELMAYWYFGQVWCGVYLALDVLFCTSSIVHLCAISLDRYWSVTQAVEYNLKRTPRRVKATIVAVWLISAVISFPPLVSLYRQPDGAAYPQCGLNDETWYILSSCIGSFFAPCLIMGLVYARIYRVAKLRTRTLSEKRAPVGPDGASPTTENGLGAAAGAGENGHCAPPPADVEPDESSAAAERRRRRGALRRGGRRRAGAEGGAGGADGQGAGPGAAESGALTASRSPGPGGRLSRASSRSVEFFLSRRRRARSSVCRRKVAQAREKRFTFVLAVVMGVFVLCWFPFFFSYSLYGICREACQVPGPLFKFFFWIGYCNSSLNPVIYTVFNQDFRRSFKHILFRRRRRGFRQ
Voltage-gated potassium channel subunit beta-2 (Rattus norvegicus), sequence (P62483 whole entry, looked up): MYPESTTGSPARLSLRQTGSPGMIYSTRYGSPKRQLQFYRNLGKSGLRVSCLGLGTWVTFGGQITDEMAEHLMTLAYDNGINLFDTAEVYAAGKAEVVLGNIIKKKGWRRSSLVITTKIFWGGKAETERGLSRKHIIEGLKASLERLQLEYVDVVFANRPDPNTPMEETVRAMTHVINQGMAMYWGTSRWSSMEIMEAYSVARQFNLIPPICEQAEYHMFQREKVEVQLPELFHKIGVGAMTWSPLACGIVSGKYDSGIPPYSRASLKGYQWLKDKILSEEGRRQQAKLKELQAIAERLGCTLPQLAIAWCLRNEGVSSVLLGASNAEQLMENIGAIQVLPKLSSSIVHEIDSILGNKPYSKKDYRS

| SMILES | cell count [1] | inhibition [1] | inhibition [2] | nuclei count [2] | z-score [3, 10] | z-score [3, 11] | z-score [3, 12] | inhibition [4] | fluorescence slope [5] | NADPH fluorescence slope [6] | slope [7] | outcome [8] | inhibition [9] |
| --- | --- | --- | --- | --- | --- | --- | --- | --- | --- | --- | --- | --- | --- |
| CC(=O)C1=C(O)C(=O)N(c2cccc(C(=O)O)c2)C1c1ccccc1F (stereo unspecified) | 545 | -2.4% (inactive) | -73.9% (inactive) | 156% | -0.336 | 0.7 | 0.539 | -9.66% (inactive) | -0.505 (inactive) | -4.6e-05 (inactive) | 0.00649 (inactive) | inactive | 3.92% (inactive) |
| COc1ccc(C(=O)c2sc(NC(C)C)nc2N)cc1OC | 327 | -12.2% (inactive) | -16.7% (inactive) | 105% | -0.265 | 0.429 | -0.628 | -11.9% (inactive) | -0.458 (inactive) | -6.7e-06 (inactive) | 0.0049 (inactive) | inactive | -3.2% (inactive) |
| Cc1cc(Cl)ccc1OCC(=O)OC(C)C(=O)N(C)C (stereo unspecified) | 356 | -24% (inactive) | -194% (inactive) | 168% | 1.09 | 0.169 | -0.845 | 5.26% (inactive) | -0.439 (inactive) | -0.000171 (inactive) | 0.00631 (inactive) | inactive | 7.97% (inactive) |
| CC1(C)NC(=O)N(CC(O)COc2ccccc2C(=O)Nc2ccccc2)C1=O (stereo unspecified) | 418 | -22.7% (inactive) | -2.7% (inactive) | 93.5% | -0.97 | 1.76 | -1.28 | 14% (inactive) | -0.495 (inactive) | -0.000337 (inactive) | 0.00492 (inactive) | inactive | 18.8% (inactive) |
| CC1(C)NC(=O)N(CC(O)Cn2nnc3ccccc32)C1=O (stereo unspecified) | 372 | 3.9% (inactive) | -188% (inactive) | 122% | 0.214 | 0.212 | 2.03 | -7.28% (inactive) | -0.357 (inactive) | 2.5e-05 (inactive) | 0.0051 (inactive) | inactive | 6.41% (inactive) |
| CCCCOC(=O)CSC1=C(C#N)C(c2ccccc2OC)C(C#N)C(=O)N1 (stereo unspecified) | 504 | -3% (inactive) | -46% (inactive) | 116% | -0.706 | 0.338 | 1.09 | 9.39% (inactive) | -0.481 (inactive) | -0.000165 (inactive) | 0.00464 (inactive) | inactive | -21.1% (inactive) |
| O=C1[C@@H]2[C@H](C(=O)N1O)[C@H]1C=C[C@@H]2C1 | 468 | -1% (inactive) | -174% (inactive) | 209% | -1.39 | 1.02 | 0.777 | 1.04% (inactive) | -0.392 (inactive) | -1.7e-05 (inactive) | 0.00509 (inactive) | inactive | 2.48% (inactive) |
| O=S1CCCSC1c1cccnc1 (stereo unspecified) | 524 | -10.3% (inactive) | -190% (inactive) | 144% | 1.86 | -0.668 | -1.2 | 13.9% (inactive) | -0.507 (inactive) | -1.9e-05 (inactive) | 0.00681 (inactive) | inactive | 2.49% (inactive) |
| COc1ccc2[nH]c(C)c(C(=O)CN3CC(C)OC(C)C3)c2c1 (stereo unspecified) | 551 | -0.3% (inactive) | -1% (inactive) | 143% | -0.788 | 1.62 | -0.00446 | 3.5% (inactive) | -0.194 (inactive) | 2.2e-05 (inactive) | 0.00534 (inactive) | inactive | 7.59% (inactive) |
| CS(=O)(=O)CCC(C(=O)n1nnc2ccccc21)N1C(=O)c2ccccc2C1=O (stereo unspecified) | 342 | -6.4% (inactive) | -46.5% (inactive) | 134% | 0.823 | -0.696 | -1.53 | 3.42% (inactive) | -0.419 (inactive) | -5.5e-05 (inactive) | 0.00572 (inactive) | inactive | 26% (inactive) |
| C=C(C)CSC1=C(C#N)C(c2ccsc2)CC(=O)N1 (stereo unspecified) | 486 | -5% (inactive) | 8.3% (inactive) | 121% | -1 | -0.892 | 0.991 | -5.89% (inactive) | -0.512 (inactive) | -6.2e-05 (inactive) | 0.00453 (inactive) | inactive | 13% (inactive) |
| CN(C)c1ccc(C2C3C(=O)N(c4ccc(C(=O)O)cc4)C(=O)C3ON2c2ccccc2)cc1 (stereo unspecified) | 491 | -9.3% (inactive) | -30.7% (inactive) | 148% | -0.854 | -1.46 | 0.576 | -13.3% (inactive) | -0.506 (inactive) | -3.3e-05 (inactive) | 0.00498 (inactive) | inactive | 13% (inactive) |
| CCC12CN3CC(CC)(CN(C1)C3c1c(O)ccc3ccccc13)C2=O (stereo unspecified) | 585 | -1.9% (inactive) | -44.2% (inactive) | 185% | -0.501 | 0.162 | 0.594 | 9.82% (inactive) | -0.336 (inactive) | 5.6e-06 (inactive) | 0.00425 (inactive) | inactive | 6.95% (inactive) |
| CC1(C)Cc2c(c(N3CCOCC3)nc3snc(N)c23)CO1 | 554 | -1.3% (inactive) | -78.1% (inactive) | 140% | 0.144 | -0.616 | 0.222 | 1.48% (inactive) | -0.281 (inactive) | -1.1e-05 (inactive) | 0.00566 (inactive) | inactive | 22.3% (inactive) |
| N#CC1=C(SCC(=O)c2ccc(Br)cc2)NC2=C(C(=O)CCC2)C1c1ccco1 (stereo unspecified) | 383 | -10.4% (inactive) | -96.6% (inactive) | 179% | 0.687 | -1.61 | 1.14 | -8.59% (inactive) | -0.399 (inactive) | -0.000128 (inactive) | 0.00589 (inactive) | inactive | 3.41% (inactive) |
| N#CC12CCCCC1CC1CCCCC1(C#N)N2Cc1cccnc1 (stereo unspecified) | 364 | -10.3% (inactive) | 3.8% (inactive) | 97.2% | 1.59 | -0.921 | -1.61 | 17% (inactive) | -0.557 (inactive) | -6.5e-05 (inactive) | 0.00335 (inactive) | inactive | 44.6% (inactive) |
| COCCOC(=O)C1=C(C)NC(SCC(=O)NC(C)(C)C)=C(C#N)C1c1ccco1 (stereo unspecified) | 364 | -11.5% (inactive) | -124% (inactive) | 121% | 0.297 | -0.0811 | -0.28 | 7.48% (inactive) | -0.397 (inactive) | -4e-05 (inactive) | 0.00427 (inactive) | inactive; toxic | 27.7% (inactive) |
| COc1cc(OC)cc(C(=O)N2CCC(N3CCCCCC3)CC2)c1 | 372 | -26.6% (inactive) | -111% (inactive) | 132% | 2.06 | -1.95 | -0.585 | 32.7% (inactive) | -0.337 (inactive) | -2.1e-05 (inactive) | 0.00559 (inactive) | inactive; toxic | 29.1% (inactive) |
| Oc1ccccc1CNn1cnnc1 | 563 | -0.7% (inactive) | -6.7% (inactive) | 168% | -0.0903 | -0.194 | 0.333 | -3.5% (inactive) | -0.324 (inactive) | 1.4e-05 (inactive) | 0.00654 (inactive) | inactive | 18.3% (inactive) |
| COc1ccc(C2CC(C(F)(F)F)n3ncc(C(=O)NCC4CCCO4)c3N2)cc1OC (stereo unspecified) | 536 | -1.8% (inactive) | 12.3% (inactive) | 132% | -0.241 | -1.11 | 1.35 | 3.66% (inactive) | -0.51 (inactive) | -6.1e-05 (inactive) | 0.00469 (inactive) | inactive | -9.44% (inactive) |
| O=C(O)C1CSC(CCc2ccccc2)N1 (stereo unspecified) | 633 | -7.7% (inactive) | -34.8% (inactive) | 140% | -0.486 | 0.112 | 1.29 | 7.83% (inactive) | -0.459 (inactive) | -0.000276 (inactive) | 0.00538 (inactive) | inactive | 8.25% (inactive) |
| O=C(Nc1ccc2c(c1)OCCO2)c1ccc(Br)o1 | 587 | 3.2% (inactive) | 6.1% (inactive) | 143% | 0.114 | -1.76 | -1.37 | -1.75% (inactive) | -0.295 (inactive) | -8.8e-06 (inactive) | 0.00481 (inactive) | inactive | 12.8% (inactive) |
| CC/C(C)=C1\SC(N2CCN(C(C)=O)CC2)=NC1=O | 475 | -8.5% (inactive) | -322% (inactive) | 208% | -0.503 | -0.13 | 0.531 | 4.37% (inactive) | -0.377 (inactive) | -3.8e-06 (inactive) | 0.00493 (inactive) | inactive | -1.03% (inactive) |
| Cc1ccc(S(=O)(=O)N2CCC(N3CCCCCC3)CC2)cc1 | 449 | -31.4% (inactive) | -231% (inactive) | 163% | 0.833 | -1.65 | 0.596 | 1.04% (inactive) | -0.29 (inactive) | -8.7e-06 (inactive) | 0.0051 (inactive) | inactive | 116% (active) |
| CCOC(=O)C1=C(CSc2nc3c(cc2C#N)CN(C)CC3)OC(N)=C(C#N)C1c1ccccc1 (stereo unspecified) | 616 | -8.1% (inactive) | 28.8% (inactive) | 169% | 1.95 | -0.602 | 0.371 | -5.62% (inactive) | -0.384 (inactive) | -4.7e-05 (inactive) | 0.00325 (inactive) | inactive | -1.09% (inactive) |
| Cc1ccc2[nH]c3c(c2c1)CCCC3C(N)=O (stereo unspecified) | 548 | -27.5% (inactive) | -103% (inactive) | 183% | -1.12 | 0.929 | -1.27 | -16.8% (inactive) | -0.508 (inactive) | -2.9e-05 (inactive) | 0.00527 (inactive) | inactive | 3.14% (inactive) |
| CN=C1c2cc3c(Br)c(OC)ccc3n2CCN1C | 550 | -16.9% (inactive) | -28.8% (inactive) | 142% | 0.29 | -0.368 | 0.361 | 8.31% (inactive) | -0.493 (inactive) | -5.7e-05 (inactive) | 0.00409 (inactive) | inactive; toxic | -2.97% (inactive) |
